Data taken from article PMC3187937 (Biochemistry, 2011).
Several values for one entry are separate records, joined by “and”; a condition that tells them apart may be missing. Equal values may be shown once. Read-outs that look alike come from different tables or passages of the source.

Columns and labels:
[1] = molecular target: purified R. capsulatus cyt b E295V mutant cyt bc1 (Rhodobacter capsulatus, UniProt D5ANZ3, E295V); assay: Zn^2+ inhibition kinetics of DBH2:cyt c reductase activity, E295V mutant enzyme; type: biochemical
Sequence of purified R. capsulatus cyt b E295V mutant cyt bc1 (D5ANZ3 whole entry E295V, one chain of several): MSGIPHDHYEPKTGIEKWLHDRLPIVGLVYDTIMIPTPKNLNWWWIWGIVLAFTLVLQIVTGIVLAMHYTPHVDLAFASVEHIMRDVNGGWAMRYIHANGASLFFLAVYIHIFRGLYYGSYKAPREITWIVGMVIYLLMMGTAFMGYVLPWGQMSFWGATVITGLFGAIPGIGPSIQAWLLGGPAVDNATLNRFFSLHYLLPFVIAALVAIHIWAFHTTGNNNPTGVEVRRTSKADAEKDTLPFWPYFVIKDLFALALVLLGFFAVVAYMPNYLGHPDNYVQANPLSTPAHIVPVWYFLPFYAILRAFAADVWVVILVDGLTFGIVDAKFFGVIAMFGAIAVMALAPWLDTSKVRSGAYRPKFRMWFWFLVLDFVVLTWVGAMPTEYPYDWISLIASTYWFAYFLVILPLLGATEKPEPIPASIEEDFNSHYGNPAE

[2] = molecular target: E295V mutant cyt bc1 (Rhodobacter capsulatus, UniProt D5ANZ3, E295V); type: binding
Sequence of E295V mutant cyt bc1 (D5ANZ3 whole entry E295V, one chain of several): as above

[3] = molecular target: T1, purified R. capsulatus wild-type cyt bc1 (Rhodobacter capsulatus, UniProt D5ANZ3); assay: Zn^2+ inhibition kinetics of DBH2:cyt c reductase activity, wild-type enzyme; type: biochemical; conditions: 40 mM Tris-HCl buffer pH 7.5, single homogeneous inhibition site fit, free Zn^2+
T1 sequence (D5ANZ3 1-437): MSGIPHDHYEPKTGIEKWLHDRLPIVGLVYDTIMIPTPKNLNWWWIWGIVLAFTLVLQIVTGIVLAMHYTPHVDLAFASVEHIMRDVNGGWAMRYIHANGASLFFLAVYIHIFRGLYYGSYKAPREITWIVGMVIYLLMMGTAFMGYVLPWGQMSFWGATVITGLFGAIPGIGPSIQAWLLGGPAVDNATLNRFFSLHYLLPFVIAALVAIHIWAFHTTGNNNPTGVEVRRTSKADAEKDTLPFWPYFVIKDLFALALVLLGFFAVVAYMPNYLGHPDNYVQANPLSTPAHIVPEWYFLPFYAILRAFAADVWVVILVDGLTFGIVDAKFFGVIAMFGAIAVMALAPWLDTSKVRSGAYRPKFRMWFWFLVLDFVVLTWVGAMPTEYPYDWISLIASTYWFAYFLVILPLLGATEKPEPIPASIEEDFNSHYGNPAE
T1 sequence (D5ANZ2 1-191 partner): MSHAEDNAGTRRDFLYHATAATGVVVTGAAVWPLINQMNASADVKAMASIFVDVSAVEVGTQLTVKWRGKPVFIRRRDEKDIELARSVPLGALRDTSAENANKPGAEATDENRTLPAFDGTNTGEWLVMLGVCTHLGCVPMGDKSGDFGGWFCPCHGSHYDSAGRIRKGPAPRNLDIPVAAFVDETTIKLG
T1 sequence (D5ANZ4 22-279 partner): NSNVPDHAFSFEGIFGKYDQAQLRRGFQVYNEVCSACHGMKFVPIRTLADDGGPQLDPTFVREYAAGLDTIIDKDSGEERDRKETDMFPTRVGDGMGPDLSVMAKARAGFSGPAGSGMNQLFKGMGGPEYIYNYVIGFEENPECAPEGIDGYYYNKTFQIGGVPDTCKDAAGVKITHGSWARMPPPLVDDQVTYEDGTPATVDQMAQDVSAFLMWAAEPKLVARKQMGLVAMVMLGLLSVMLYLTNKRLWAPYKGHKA

[4] = molecular target: bovine cyt bc1; conditions: cited from earlier work
[5] = molecular target: chicken cyt bc1; conditions: avian; ref [25]; cited from earlier work
[6] = molecular target: T2, hemes of R. capsulatus cyt bc1 (Rhodobacter capsulatus, UniProt D5ANZ3)
T2 sequence (D5ANZ3 1-437): T1 sequence (D5ANZ3 1-437)
T2 sequence (D5ANZ2 1-191 partner): T1 sequence (D5ANZ2 1-191 partner)
T2 sequence (D5ANZ4 22-279 partner): T1 sequence (D5ANZ4 22-279 partner)

[7] = molecular target: bovine cyt bc1; conditions: cited from earlier work; remark: listed apart in the source
[8] = molecular target: T3, wild-type cyt bc1 (Rhodobacter capsulatus, UniProt D5ANZ3); assay: Isothermal titration calorimetry of Zn^2+ binding, wild-type enzyme
T3 sequence (D5ANZ3 1-437): T1 sequence (D5ANZ3 1-437)
T3 sequence (D5ANZ2 1-191 partner): T1 sequence (D5ANZ2 1-191 partner)
T3 sequence (D5ANZ4 22-279 partner): T1 sequence (D5ANZ4 22-279 partner)

[9] = molecular target: R. capsulatus E295V mutant cyt bc1 (Rhodobacter capsulatus, UniProt D5ANZ3, E295V); assay: Michaelis-Menten kinetics of DBH2:cyt c reductase, E295V mutant enzyme; type: biochemical; conditions: DBH2 as substrate
Sequence of R. capsulatus E295V mutant cyt bc1 (D5ANZ3 whole entry E295V, one chain of several): as the sequence (D5ANZ3 whole entry E295V, one chain of several) above

[10] = molecular target: T4, R. capsulatus wild-type cyt bc1 (Rhodobacter capsulatus, UniProt D5ANZ3); assay: Michaelis-Menten kinetics of DBH2:cyt c reductase, wild-type enzyme; type: biochemical; conditions: DBH2 as substrate
T4 sequence (D5ANZ3 1-437): T1 sequence (D5ANZ3 1-437)
T4 sequence (D5ANZ2 1-191 partner): T1 sequence (D5ANZ2 1-191 partner)
T4 sequence (D5ANZ4 22-279 partner): T1 sequence (D5ANZ4 22-279 partner)
Outline: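 Enzyme purified by DDM solubilisation of chromatophore membranes from respiratory-grown cells, then DEAE and Sephacryl S400 chromatography. Assay: 2.3 nM enzyme with 40 μM horse heart cyt c, 2 mM KCN and 0.1 g/L DDM in 50 mM sodium phosphate pH 7.4, stirred at 20 °C. DBH₂ in DMSO was varied from 0.5 to 40 μM. Initial cyt c reduction rate read at 550 nm over 1 min. Km and Vmax came from double-reciprocal plots and Michaelis-Menten fitting.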

[11] = E295V, blind fit, two-site model

Molecule `[Zn+2]` [Zn^2+] has a Ki ([1]; 40 mM Tris-HCl buffer pH 7.5, single site fit, free Zn^2+) of 2600 nM, a residual activity ([1]; [Zn^2+] > 0.2 mM) of 30% and a n1 [2, 11] of 1.97 ± 0.08. The “n2, low affinity binding sites per cyt bc1” value [2, 11] was 7.1 ± 0.3, the ΔH1 [2, 11] was -9.9 ± 0.7 kcal/mol and the ΔH2 [2, 11] was -2.6 ± 0.3 kcal/mol. The “n2, number of low affinity sites” value ([2]; E295V, n1 = 1 fixed) was 9.1 ± 0.5, the ΔH1 ([2]; E295V, n1 = 1 fixed) was -28 ± 4 kcal/mol and the ΔH2 ([2]; E295V, n1 = 1 fixed) was -0.9 ± 0.5 kcal/mol. For the same molecule, the Kd ([2]; read-out: KD1 (high affinity site), E295V, two-site model with n1 = 1 fixed) was 1000 ± 360 nM, the Kd ([2]; read-out: KD2 (low affinity sites), E295V, n1 = 1 fixed) was 3500 ± 1600 nM and the Kd ([2]; read-out: KD2, E295V, blind fit, two-site model) was 5810 ± 1220 nM. For the same molecule, the “change of KD1 of high affinity site in E295V compared to wild type” value ([2]; unitary stoichiometry assumed) was “increase by a factor of two”, the Ki [3] was 900 nM and the Kd ([4]; pH 7.0, first value of cell, ref [39]) was 100 nM. The Kd ([4]; read-out: KD (second value), second value of cell, ref [39]) was greater than 2000 nM, the Ki [5] was 3000 nM and the “effect on midpoint potentials of the b-type hemes” value ([6]; wild type, 200 μM Zn^2+, oxidative titration, pH 8.0) was “does not significantly affect”. For the same molecule, the “effect on oxidation rate” value ([6]; with Zn^2+ added, +500 mV vs SHE) was “remained unaffected”, the “time to fully reduced samples after application of the reducing potential” value ([6]; with Zn^2+ added, −500 mV vs SHE, within 7 minutes without Zn^2+) was 10 min and the Ki ([7]; pH 7.0, ref [39]) was 100 nM. The “Complete inhibition (Zn^2+ concentration)” value ([7]; ref [39]) was “[Zn^2+] > 5 μM”, the ΔH1 ([8]; high affinity site) was -5.6 ± 0.2 kcal/mol and the ΔH2 ([8]; lower affinity sites) was -1.4 ± 0.2 kcal/mol. The Kd ([8]; read-out: KD1 (high affinity site), two-site model) was 500 ± 70 nM, the Kd ([8]; read-out: KD2 (lower affinity sites), two-site model) was 6800 ± 900 nM and the Kd ([8]; read-out: KD (high affinity site), two-site model) was 500 nM. The Kd ([8]; read-out: KD (lower affinity sites), two-site model) was 6800 nM, the “n1, stoichiometry of high affinity site” value ([8]; sites per protein complex) was 1.13 ± 0.03 and the “n2, number of lower affinity binding sites” value ([8]; sites per protein complex) was 3.7 ± 0.2.
With `CCCCCCCCCCc1c(C)c(O)c(OC)c(OC)c1O` [DBH2, Decylbenzohydroquinone] the “Vmax of E295V relative to wild type (fold lower)” value ([9]; steady-state) was 4 fold, the Kcat ([9]; E295V) was 34.3 ± 4.5 s⁻¹ and the Vmax ([9]; E295V) was 10.6 ± 0.4 µmol/min/mg. The Km ([9]; E295V, purified enzyme) was 3.1 ± 0.4 µM, the Kcat [10] was 85.2 ± 13.1 s⁻¹ and the Vmax [10] was 42.4 µmol/min/mg and 42.4 ± 0.8 µmol/min/mg. For the same molecule, the Km ([10]; purified enzyme) was 4.9 ± 0.2 µM.
